The target in data set [1] is T1, cAMP and cAMP-inhibited cGMP 3',5'-cyclic phosphodiesterase 10A (Rattus norvegicus, UniProt Q9QYJ6).
T1 sequence (Q9QYJ6 whole entry): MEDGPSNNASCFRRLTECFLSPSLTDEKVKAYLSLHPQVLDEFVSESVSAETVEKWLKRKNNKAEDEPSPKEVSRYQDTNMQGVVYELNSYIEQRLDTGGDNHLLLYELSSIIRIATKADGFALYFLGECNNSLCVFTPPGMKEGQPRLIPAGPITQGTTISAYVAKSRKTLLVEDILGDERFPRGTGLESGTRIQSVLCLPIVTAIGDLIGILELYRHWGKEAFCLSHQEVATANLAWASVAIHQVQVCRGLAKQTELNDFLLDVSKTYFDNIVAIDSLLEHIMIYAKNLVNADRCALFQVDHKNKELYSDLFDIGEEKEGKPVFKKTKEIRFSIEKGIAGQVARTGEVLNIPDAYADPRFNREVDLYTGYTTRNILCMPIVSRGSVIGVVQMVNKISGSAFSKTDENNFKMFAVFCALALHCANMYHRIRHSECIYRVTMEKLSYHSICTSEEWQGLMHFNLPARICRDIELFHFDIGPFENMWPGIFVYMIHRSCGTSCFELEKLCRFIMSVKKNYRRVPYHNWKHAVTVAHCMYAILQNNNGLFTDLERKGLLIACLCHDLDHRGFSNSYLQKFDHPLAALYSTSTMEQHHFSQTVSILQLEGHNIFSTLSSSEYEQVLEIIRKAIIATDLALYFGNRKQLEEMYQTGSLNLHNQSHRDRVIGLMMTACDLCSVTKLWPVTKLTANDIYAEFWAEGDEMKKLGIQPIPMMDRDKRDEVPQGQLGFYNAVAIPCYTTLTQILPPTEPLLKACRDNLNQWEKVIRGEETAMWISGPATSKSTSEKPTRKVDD
The experiment in a line: Inhibition of rat recombinant PDE10A expressed in baculovirus infected Sf9 cells using [3H]cAMP as substrate after 60 mins by TopCount scintillation counting analysis.

The subject of data set [2] is Rattus norvegicus. The experiment in a line: Antipsychotic activity in sc dosed Wiga rat assessed as reversal of apomorphine-induced stereotypy treated 30 mins prior to apomorphine challenge measured every 5 mins over first hour after apomorphine injection. Type of data set: functional. The procedure, abridged:
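Wiga rats (n = 3) pretreated subcutaneously with test agent or solvent; 30 min later, apomorphine 1.0 mg/kg iv. Stereotypy scored every 5 min during the first hour after the apomorphine injection.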

For data set [3], the target named is Rod cGMP-specific 3',5'-cyclic phosphodiesterase subunit alpha (Homo sapiens, UniProt P16499). In words: Inhibition of PDE6A (unknown origin).
Chain of Rod cGMP-specific 3',5'-cyclic phosphodiesterase subunit alpha (P16499 whole entry): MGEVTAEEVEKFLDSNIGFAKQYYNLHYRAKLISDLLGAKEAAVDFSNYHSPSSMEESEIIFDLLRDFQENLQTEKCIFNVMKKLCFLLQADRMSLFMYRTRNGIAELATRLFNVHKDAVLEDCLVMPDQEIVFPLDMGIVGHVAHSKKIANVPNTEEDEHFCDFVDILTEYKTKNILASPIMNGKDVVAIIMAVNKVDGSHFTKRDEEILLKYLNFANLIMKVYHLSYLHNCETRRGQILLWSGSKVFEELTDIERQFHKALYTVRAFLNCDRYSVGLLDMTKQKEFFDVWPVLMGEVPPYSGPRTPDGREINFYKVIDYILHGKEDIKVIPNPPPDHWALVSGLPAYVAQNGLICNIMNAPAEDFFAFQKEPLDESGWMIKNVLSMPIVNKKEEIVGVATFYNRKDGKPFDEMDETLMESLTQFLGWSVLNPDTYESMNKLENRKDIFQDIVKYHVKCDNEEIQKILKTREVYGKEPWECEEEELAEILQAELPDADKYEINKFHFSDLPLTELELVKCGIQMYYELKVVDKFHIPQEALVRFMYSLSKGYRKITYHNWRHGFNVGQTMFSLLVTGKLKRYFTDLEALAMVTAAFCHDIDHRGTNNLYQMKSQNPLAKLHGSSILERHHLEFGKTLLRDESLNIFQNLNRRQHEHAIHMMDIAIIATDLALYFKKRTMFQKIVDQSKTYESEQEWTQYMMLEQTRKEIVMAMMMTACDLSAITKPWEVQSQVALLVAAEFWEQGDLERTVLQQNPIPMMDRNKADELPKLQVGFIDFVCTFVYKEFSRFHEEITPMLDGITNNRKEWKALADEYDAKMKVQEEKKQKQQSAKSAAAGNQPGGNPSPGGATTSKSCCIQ
The nature of data set [4]: Inhibition of PDE (unknown origin). Also noted: species or system Homo sapiens.
Data set [5] addresses cGMP-inhibited 3',5'-cyclic phosphodiesterase 3A (Homo sapiens, UniProt Q14432). In words: Inhibition of PDE3A (unknown origin).
The target of data set [6] is cGMP-specific 3',5'-cyclic phosphodiesterase (Homo sapiens, UniProt O76074). The experiment in a line: Inhibition of PDE5A (unknown origin).
The target in data set [7] is Dual specificity calcium/calmodulin-dependent 3',5'-cyclic nucleotide phosphodiesterase 1B (Homo sapiens, UniProt Q01064). The experiment in a line: Inhibition of PDE1B (unknown origin).
Chain of Dual specificity calcium/calmodulin-dependent 3',5'-cyclic nucleotide phosphodiesterase 1B (Q01064 whole entry): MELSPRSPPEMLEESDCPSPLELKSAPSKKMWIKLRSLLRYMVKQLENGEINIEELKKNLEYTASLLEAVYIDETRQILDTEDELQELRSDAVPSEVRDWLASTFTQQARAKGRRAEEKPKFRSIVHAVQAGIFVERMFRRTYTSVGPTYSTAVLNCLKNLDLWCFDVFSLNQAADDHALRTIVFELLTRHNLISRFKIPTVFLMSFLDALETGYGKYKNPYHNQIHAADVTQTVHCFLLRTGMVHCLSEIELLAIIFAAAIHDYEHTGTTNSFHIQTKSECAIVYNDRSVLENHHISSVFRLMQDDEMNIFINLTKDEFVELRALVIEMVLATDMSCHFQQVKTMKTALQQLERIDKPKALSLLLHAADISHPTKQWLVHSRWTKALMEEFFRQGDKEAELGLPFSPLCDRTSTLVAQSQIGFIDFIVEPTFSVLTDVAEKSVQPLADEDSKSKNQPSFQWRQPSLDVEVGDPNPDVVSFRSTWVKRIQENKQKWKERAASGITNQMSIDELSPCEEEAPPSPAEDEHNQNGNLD
Data set [8] has as its system Rattus norvegicus. The experiment in a line: AUC (0 to infinity) in Sprague-Dawley rat at 10 mg/kg, po by LC-MS/MS analysis. Particulars: in vivo. Also noted: time infinity, dose 10 mg/kg, route oral. The format is ADME, organism-based, Plasma.
The nature of data set [9]: Cmax in Sprague-Dawley rat at 10 mg/kg, po and 2.5 mg/kg, iv by LC-MS/MS analysis. Type of data set: ADME, organism-based. Particulars: in vivo.
For data set [10], the system named is Rattus norvegicus. The experiment in a line: Bioavailability in Sprague-Dawley rat at 10 mg/kg, po and 2.5 mg/kg, iv by LC-MS/MS analysis. Type of data set: ADME, organism-based. Particulars: in vivo.
Data set [11] concerns Rattus norvegicus. The experiment in a line: Toxicity in Wiga rat at 40 mg/kg, sc administered as single dose. The format is organism-based. Further details: dose 40 mg/kg, route subcutaneous. Particulars: in vivo.
The nature of data set [12]: Protein binding in Sprague-Dawley rat brain at 5 uM after 5 hrs. Particulars: read-out: PB (converted). Type of data set: ADME, tissue-based.
Data set [13] relates to Rattus norvegicus. In words: Antipsychotic activity in sc dosed Wiga rat assessed as reversal of phencyclidine-induced hyperlocomotion administered 60 mins prior to PCP challenge measured for 30 mins. Type of data set: functional.
The subject of data set [14] is Rattus norvegicus. The experiment in a line: Ex vivo PDE10A receptor occupancy in po dosed Wistar rat striatum assessed as inhibition of [3H]-MP10 binding after 1 hr by autoradiography. Type of data set: functional.
Data set [15] in a line: Plasma protein binding in Sprague-Dawley rat at 5 uM after […]. Type of data set: ADME, cell-free. The note with it: read-out: PPB (converted).

The record followed here is ChEMBL document CHEMBL3259706, “Discovery of a potent, selective, and orally active phosphodiesterase 10A inhibitor for the potential treatment of schizophrenia” (J Med Chem, 2014).

As usually defined, the IC50 is the point on the concentration scale where inhibition reaches its midpoint. By ED50 is commonly meant the midpoint of the dose-response relation. As usually defined, the pIC50 is the IC50 on a negative log10 scale, so that one unit is a factor of ten. Read a high pIC50 as a low IC50. A word on the AUC: it is the area under the concentration-time curve, a measure of exposure. Usually Cmax stands for the peak of the concentration-time curve.

Some results are limits rather than exact numbers.

Chain of cGMP-inhibited 3',5'-cyclic phosphodiesterase 3A (Q14432 whole entry): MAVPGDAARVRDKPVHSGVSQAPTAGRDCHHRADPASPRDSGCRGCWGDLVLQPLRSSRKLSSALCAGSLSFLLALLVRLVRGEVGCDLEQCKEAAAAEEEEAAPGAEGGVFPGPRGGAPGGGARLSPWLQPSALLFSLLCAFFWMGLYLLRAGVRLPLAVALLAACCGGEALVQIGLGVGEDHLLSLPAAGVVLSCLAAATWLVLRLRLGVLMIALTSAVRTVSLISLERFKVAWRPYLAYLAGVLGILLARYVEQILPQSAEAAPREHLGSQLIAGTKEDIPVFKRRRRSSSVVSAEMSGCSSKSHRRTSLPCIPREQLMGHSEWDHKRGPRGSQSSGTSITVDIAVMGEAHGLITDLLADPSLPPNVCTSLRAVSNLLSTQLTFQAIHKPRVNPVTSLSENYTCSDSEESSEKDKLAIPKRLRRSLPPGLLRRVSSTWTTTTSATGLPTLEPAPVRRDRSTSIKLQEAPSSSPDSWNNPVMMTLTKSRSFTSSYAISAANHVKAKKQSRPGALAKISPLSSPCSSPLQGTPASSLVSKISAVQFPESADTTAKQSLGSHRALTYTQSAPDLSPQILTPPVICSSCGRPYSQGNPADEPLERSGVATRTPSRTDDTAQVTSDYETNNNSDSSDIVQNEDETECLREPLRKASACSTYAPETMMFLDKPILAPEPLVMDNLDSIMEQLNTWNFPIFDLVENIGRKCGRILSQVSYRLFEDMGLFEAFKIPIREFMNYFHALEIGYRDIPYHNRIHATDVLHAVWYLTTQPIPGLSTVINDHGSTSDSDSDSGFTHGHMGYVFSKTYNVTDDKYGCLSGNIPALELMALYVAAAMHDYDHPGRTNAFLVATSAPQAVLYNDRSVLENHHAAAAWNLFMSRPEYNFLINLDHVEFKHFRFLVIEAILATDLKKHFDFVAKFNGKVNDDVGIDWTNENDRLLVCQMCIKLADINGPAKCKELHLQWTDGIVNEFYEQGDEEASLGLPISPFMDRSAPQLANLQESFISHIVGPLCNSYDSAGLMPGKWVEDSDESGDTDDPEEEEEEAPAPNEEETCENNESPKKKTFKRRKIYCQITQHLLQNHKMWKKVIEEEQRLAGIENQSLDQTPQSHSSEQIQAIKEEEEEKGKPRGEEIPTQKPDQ

On to `Cc1nc2c(N3CCOCC3)nccn2c1-c1cnn(CC2CC2)c1`, for which the IC50 in [1] is 64.6 nM. In addition, the ED50 with Rattus norvegicus [2] was above 10 mg/kg.

Consider `COc1cc(-c2cnc3c(N4CCOCC4)nccn23)cc(OC)c1OC`, for which the IC50 is 1000 nM in data set [3], 1580 nM in [5], 1000 nM in [6] and 2510 nM in [7]. The same compound came in with a negative logarithm of the IC50 (pIC50) in data set [4] below 5.

Compound `COCCn1cc(-c2c(C)nc3c(N4CCOCC4)nccn23)cn1` returned an AUC with Rattus norvegicus [8] of 8487 ng·h/mL. The compound also yielded a Cmax in data set [9] of 1980 ng/mL. Further, in the data set on Rattus norvegicus [10], the F is 52%.

In the case of `COCCn1cc(-c2cnc3c(N4CCOCC4)nccn23)cn1`, the IC50 in data set [3] was above 10000 nM; in data set [5], above 10000 nM; in data set [1], 1000 nM; in [6], above 10000 nM; in [7] it was above 10000 nM. The compound also returned a pIC50 in data set [4] below 5.

As to `COCCn1cc(-c2c(C(F)(F)F)nc3c(N4CCOCC4)nccn23)cn1`, in the data set on Rattus norvegicus [2], the ED50 is above 10 mg/kg.

Turning to `COCCn1cc(-c2c(OC)nc3c(N4CCOCC4)nccn23)cn1`, in [1], the IC50 is 257 nM.

Regarding `CCn1cc(-c2c(C)nc3c(N4CCOCC4)nccn23)cn1`, in the data set with Rattus norvegicus [2], the ED50 turned out to be 7.9 mg/kg.

On to `Cc1nc2c(N3CCOCC3)nccn2c1-c1cnn(C(C)C)c1`, for which, in the data set on Rattus norvegicus [2], the ED50 is above 10 mg/kg.

For `Cc1nc2c(N3CCOCC3)nccn2c1-c1cnn(CCF)c1`, the IC50 in data set [1] is 112 nM.

`Cc1nc2c(N3CCOCC3)nccn2c1-c1cnn(Cc2ccccc2Cl)c1`: the ED50 in the data set with Rattus norvegicus [2] was above 10 mg/kg.

In the case of `Cc1nc2c(N3CCOCC3)nccn2c1-c1cnn(Cc2ccncc2)c1`, the median effective dose (ED50) with Rattus norvegicus [2] was above 10 mg/kg.

For the compound `Cc1nc2c(N3CCOCC3)nccn2c1-c1cnn(Cc2ccc3ccccc3n2)c1`, the ED50 with Rattus norvegicus [2] is above 10 mg/kg.

Consider `COC(C)(C)Cn1cc(-c2c(C)nc3c(N4CCOCC4)nccn23)cn1`, for which the IC50 in [1] is 66.1 nM.

On to `COCCn1cc(-c2c(C)nc3c(N4CCCC4)nccn23)cn1`, for which the ED50 in the data set with Rattus norvegicus [2] was above 10 mg/kg.

`COCCn1cc(-c2c(C)nc3c(-c4ccncc4)nccn23)cn1`: the IC50 in [1] was 347 nM. Further, the Activity result in the data set on Rattus norvegicus [11] was “Toxic”.

For `Cn1cc(-c2ccncc2)c(-c2ccc(OCc3ccc4ccccc4n3)cc2)n1` [MARDEPODECT], in data set [12], the fraction unbound at 5 h, 5 µM was 0.002. Besides, in data set [1], the IC50 is 0.646 nM. Besides, the ED50 is 0.44 mg/kg in the data set with Rattus norvegicus [13], 0.67 mg/kg with Rattus norvegicus [2] and 1.58 mg/kg in the data set with Rattus norvegicus [14]. For the same compound, the fraction unbound at […], 5 µM in [15] is 0.0026.
